Most compounds without a hit are left out; they make up all but 4.3% or so of the library.
MC4R antagonist: MC4R antagonists of cAMP signaling, primary screen, cell-based, TR-FRET, antagonist arm of biased-ligand search; Melanocortin receptor 4 (Homo sapiens), P32245; AID 540295, 2011; MC4R-expressing cells, MTII-stimulated cAMP, LANCE TR-FRET; actives 0.48% (n = 360,000); inhibition, % at 6.5 µM;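 active means inhibition above its plate's cutoff, the mean of tested wells on that plate plus 3 SD, cut at about 29% in these data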;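 further: 0% = Melanotan II alone and 100% = Melanotan II plus saturating MCL0020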
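System: U2OS cells stably expressing human melanocortin 4 receptor (MC4R). Reagent: Melanotan II challenge after compound preincubation. Doses: 6.5 µM. Times: 30-min compound, 1-h challenge, 1-h detection, room temperature. Measured by: TR-FRET with Eu-cAMP and labeled anti-cAMP, 671 nm. Replicates: singlicate.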
Beta2AR agonist: beta2AR agonists driving receptor internalization, primary screen, cell-based, FAP fluorogen, flow cytometry. AID 504454, 2011. actives 0.43% (n = 340,000). Am2.2-beta2AR cells. Beta-2 adrenergic receptor (Homo sapiens), P07550. response, % (test concentration not listed);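 active means response above a set limit, near 3 SD of response in nonfluorescent compounds, cut at about 42% in these data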
HTR2A ag: mouse Htr2a agonists via beta-arrestin recruitment, primary screen, cell-based, luminescence; actives 0.66% (n = 360,000); CHO-K1 mHTR2A beta-arrestin complementation; percent of 30 µM serotonin response; AID 624169, 2012; activation, % at 7.6 µM;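 active means activation above a run cutoff, the mean activation of all tested compounds plus 3 SD, cut at about 14% in these data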;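 further: 0% = plate median of compound wells and 100% = 30 µM serotonin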
Target sequence (P35363 whole entry, looked up): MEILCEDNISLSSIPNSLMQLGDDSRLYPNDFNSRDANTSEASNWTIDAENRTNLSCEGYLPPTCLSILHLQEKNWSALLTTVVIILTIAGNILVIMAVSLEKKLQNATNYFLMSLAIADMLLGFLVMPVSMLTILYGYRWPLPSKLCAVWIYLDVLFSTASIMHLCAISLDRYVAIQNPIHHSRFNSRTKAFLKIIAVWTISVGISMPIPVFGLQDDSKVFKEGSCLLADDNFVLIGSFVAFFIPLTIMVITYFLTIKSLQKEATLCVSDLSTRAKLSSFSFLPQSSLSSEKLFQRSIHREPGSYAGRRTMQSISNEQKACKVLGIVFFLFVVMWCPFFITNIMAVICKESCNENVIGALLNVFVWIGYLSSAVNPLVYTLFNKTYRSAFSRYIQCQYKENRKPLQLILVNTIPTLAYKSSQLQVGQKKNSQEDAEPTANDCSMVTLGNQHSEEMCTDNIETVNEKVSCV
MC4R barr agon: MC4R agonists recruiting beta-arrestin, primary screen, cell-based, luminescence, agonist arm of biased-ligand search. AID 540308, 2011. activation, % at 8.9 µM. U2OS MC4R beta-arrestin complementation; percent of melanotan II response, DMSO zero. actives 0.98% (n = 360,000);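 active means activation above a per-plate cutoff, the mean activation of sample wells on that plate plus 3 SD, cut at about 8% in these data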
TAAR1 ag: human TAAR1 agonists, primary screen, Fluo-8 calcium fluorescence, CHO RD-HGA16 cells | vehicle wells 0%, saturating PEA agonist 100% | activation, % at 3 µM | actives 0.99% (n = 360,000);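 active means activation above the mean activation of all test compounds in the run plus 3 SD, cut at about 38% in these data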
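Benchmarks: low control DMSO, high control PEA (EC100); System: CHO RD-HGA16 cells carrying human TAAR1 plus Gα16; Detection: Fluo-8 fluorescence, 5 s baseline then 140 s kinetic read; Schedule: 17-24 h plating, Fluo-8 75 min 37 °C, 30 min RT; Read-out basis: % activation from peak over basal fluorescence ratio, DMSO-to-PEA scaled.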
TAAR1 antag: human TAAR1 antagonists, primary screen, Fluo-8 calcium fluorescence, CHO RD-HGA16 cells; Trace amine-associated receptor 1 (Homo sapiens), Q96RJ0; antagonist; inhibition, % at 3 µM; actives 1.5% (n = 360,000); AID 624466, 2012;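 active means inhibition above a per-plate cutoff, the mean inhibition of test compounds on that plate plus 3 SD, cut at about 49% in these data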;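 further: 0% = DMSO plus EC80 beta-PEA response and 100% = DMSO alone without agonist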
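Test system: CHO RD-HGA16 cells bearing hTAAR1 | Reagent: β-PEA, EC80 | Compound dosing: 3 µM, single point | Schedule: Dye loading 75 min at 37 °C, then 30 min room temperature | Signal: Calcium fluorescence with Fluo-8 | Evaluation: Percent inhibition of PEA-evoked calcium signal, max/basal emission ratio | Control set: DMSO-only wells and EC80 β-PEA-stimulated wells | Repeats: Singlicate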
MOR ag counter: OPRM1 agonists via beta-arrestin recruitment, confirmation, counter-screen for mouse HTR2A agonist project, cell-based, luminescence, single concentration | actives 5.3% (n = 2,300) | shares compounds with HTR2A ag | activation, % at 9.3 µM | U2OS OPRM1 beta-arrestin PathHunter; DMSO 0%, DAMGO 9.3 µM 100%;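 active means mean activation above the mean of DMSO-only wells plus 3 SD, cut at about 0.5% in these data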
HTR2A ag conf: mouse HTR2A agonists, beta-arrestin recruitment, confirmation, cell-based, luminescence, CHO-K1 PathHunter, triplicate. DMSO 0%, 30 µM serotonin 100%. AID 624381, 2012. activation, % at 7.6 µM. actives 19% (n = 2,300). shares compounds with HTR2A ag;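 active means mean activation across triplicates above the hit threshold derived in the original primary screen, cut at about 15% in these data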
An asterisk follows results filed as active.

CCCC(=O)N1CCC1(C)C(=O)Nc1ccc(OC(F)F)cc1 (centres undefined) was read as MC4R antagonist 6, HTR2A ag 2, MC4R barr agon 0, TAAR1 ag 2 and TAAR1 antag -7.
Screening Cc1ccccc1C(=O)Nc1cc(C(F)(F)F)ccc1-n1cncn1 returned MC4R antagonist -2, Beta2AR agonist -8, HTR2A ag 0, MC4R barr agon -1, TAAR1 ag 3 and TAAR1 antag 11.
`Cc1cccc(-n2c(O)c(C=Nc3ccccc3O)c3ccccc3c2=O)n1` gave MC4R antagonist -3, Beta2AR agonist 24, HTR2A ag -3, MC4R barr agon -1, TAAR1 ag 5 and TAAR1 antag 8.
Screening Nc1ccc(-c2cc(-c3cccc(N)c3)nc(-c3ccccc3)n2)cc1 returned MC4R antagonist 4, Beta2AR agonist -3, HTR2A ag 15*, MC4R barr agon 0, TAAR1 ag 1, TAAR1 antag -20, MOR ag counter 0 and HTR2A ag conf 11.
Screening CN1CCN(S(=O)(=O)c2ccc(CNC(=O)c3ccccc3)s2)CC1 returned MC4R antagonist -1, Beta2AR agonist 11, HTR2A ag 1, MC4R barr agon -1, TAAR1 ag 0 and TAAR1 antag -6.
Screening C=C(C)c1cccc(C(C)(C)NC(=O)N2CCC(C)CC2)c1 returned MC4R antagonist 3, Beta2AR agonist 3, HTR2A ag 19*, MC4R barr agon 1, TAAR1 ag -2, TAAR1 antag -6, MOR ag counter 0 and HTR2A ag conf 10.
COC(=O)c1ccc(/C=N/n2c(C)nc3ccccc3c2=O)cc1 was read as MC4R antagonist 4, Beta2AR agonist 6, HTR2A ag 5, MC4R barr agon -1, TAAR1 ag 6 and TAAR1 antag 16.

Compound activity deposited in PubChem BioAssay by several laboratories.
